Assays:
[1] = test system: U2OS; experiment: Multiplex assay against U2OS; type: toxicity, cell-based; conditions: human
In short: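 Tubulin, mitochondrial-mass and membrane-permeability phenotypes are per cents of healthy-nucleus cells. Cells were gated by CellPathfinder machine learning into Hoechst high-intensity objects or normal cells, normal cells into healthy, pyknosed or fragmented nuclei, and pyknosed cells into mitotic or apoptotic. Before that, live cells stained at seeding with Hoechst33342, BioTracker Green Microtubule Cytoskeleton Dye, MitoTracker Red and Annexin V Alexa Fluor 680 were imaged on a CQ1 microscope at 37°C and 5% CO2 after compound addition.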

[2] = test system: Fibroblast; experiment: Incucyte cell viability with human fibroblast; type: toxicity, cell-based; conditions: 10 µM, compound concentration 10 uM; note: filed as whole numbers so only -1 and 0 and 1 occur
[3] = 12 h, 1 µM, compound concentration 1 uM, replicate 1
[4] = 12 h, 1 µM, compound concentration 1 uM, replicate 2
[5] = 12 h, 10 µM, compound concentration 10 uM, replicate 1
[6] = 12 h, 10 µM, compound concentration 10 uM, replicate 2
[7] = 24 h, 1 µM, compound concentration 1 uM, replicate 1
[8] = 24 h, 1 µM, compound concentration 1 uM, replicate 2
[9] = 24 h, 10 µM, compound concentration 10 uM, replicate 1
[10] = 24 h, 10 µM, compound concentration 10 uM, replicate 2
[11] = 48 h, 1 µM, compound concentration 1 uM, replicate 1
[12] = 48 h, 1 µM, compound concentration 1 uM, replicate 2
[13] = 48 h, 10 µM, compound concentration 10 uM, replicate 1
[14] = 48 h, 10 µM, compound concentration 10 uM, replicate 2

Oc1cccc(-c2nc(N3CCOCC3)c3oc4ncccc4c3n2)c1 [PI-103]
Population Apoptotic (%) [1, 3]: 73% | Population Fragmented Nuclei (%) [1, 3]: 20% | Population Healthy Nuclei (%) [1, 3]: 67% | Population Hoechst High Intensity Objects (%) [1, 3]: 11% | Population Membrane Permeable-Phenotype (%) [1, 3]: 8% | Population Mitochondria Different-Phenotype (%) [1, 3]: 7% | Population Mitotic Cells (%) [1, 3]: 26% | Population Normal (%) [1, 3]: 88% | Population Pyknosed Nuclei (%) [1, 3]: 12% | Population Tubulin-Different-Phenotype (%) [1, 3]: 14% | Total Cell Count [1, 3]: 224 | Population Apoptotic (%) [1, 4]: 47% | Population Fragmented Nuclei (%) [1, 4]: 10% | Population Healthy Nuclei (%) [1, 4]: 63% | Population Hoechst High Intensity Objects (%) [1, 4]: 5% | Population Membrane Permeable-Phenotype (%) [1, 4]: 2% | Population Mitotic Cells (%) [1, 4]: 52% | Population Normal (%) [1, 4]: 94% | Population Pyknosed Nuclei (%) [1, 4]: 26% | Population Tubulin-Different-Phenotype (%) [1, 4]: 0% | Total Cell Count [1, 4]: 73 | Population Apoptotic (%) [1, 5]: 42% | Population Fragmented Nuclei (%) [1, 5]: 20% | Population Healthy Nuclei (%) [1, 5]: 47% | Population Hoechst High Intensity Objects (%) [1, 5]: 6% | Population Membrane Permeable-Phenotype (%) [1, 5]: 35% | Population Mitochondria Different-Phenotype (%) [1, 5]: 63% | Population Mitotic Cells (%) [1, 5]: 57% | Population Normal (%) [1, 5]: 93% | Population Pyknosed Nuclei (%) [1, 5]: 31% | Population Tubulin-Different-Phenotype (%) [1, 5]: 80% | Total Cell Count [1, 5]: 168 | Population Apoptotic (%) [1, 6]: 36% | Population Fragmented Nuclei (%) [1, 6]: 18% | Population Healthy Nuclei (%) [1, 6]: 39% | Population Hoechst High Intensity Objects (%) [1, 6]: 5% | Population Membrane Permeable-Phenotype (%) [1, 6]: 33% | Population Mitochondria Different-Phenotype (%) [1, 6]: 59% | Population Mitotic Cells (%) [1, 6]: 63% | Population Normal (%) [1, 6]: 94% | Population Pyknosed Nuclei (%) [1, 6]: 41% | Population Tubulin-Different-Phenotype (%) [1, 6]: 83% | Total Cell Count [1, 6]: 69 | Population Apoptotic (%) [1, 7]: 56% | Population Fragmented Nuclei (%) [1, 7]: 21% | Population Healthy Nuclei (%) [1, 7]: 61% | Population Hoechst High Intensity Objects (%) [1, 7]: 8% | Population Membrane Permeable-Phenotype (%) [1, 7]: 7% | Population Mitochondria Different-Phenotype (%) [1, 7]: 4% | Population Mitotic Cells (%) [1, 7]: 43% | Population Normal (%) [1, 7]: 91% | Population Pyknosed Nuclei (%) [1, 7]: 16% | Population Tubulin-Different-Phenotype (%) [1, 7]: 11% | Total Cell Count [1, 7]: 224 | Population Apoptotic (%) [1, 8]: 75% | Population Fragmented Nuclei (%) [1, 8]: 14% | Population Healthy Nuclei (%) [1, 8]: 69% | Population Hoechst High Intensity Objects (%) [1, 8]: 6% | Population Membrane Permeable-Phenotype (%) [1, 8]: 3% | Population Mitochondria Different-Phenotype (%) [1, 8]: 3% | Population Mitotic Cells (%) [1, 8]: 25% | Population Normal (%) [1, 8]: 93% | Population Tubulin-Different-Phenotype (%) [1, 8]: 1% | Total Cell Count [1, 8]: 73 | Population Apoptotic (%) [1, 9]: 54% | Population Fragmented Nuclei (%) [1, 9]: 25% | Population Healthy Nuclei (%) [1, 9]: 40% | Population Hoechst High Intensity Objects (%) [1, 9]: 10% | Population Membrane Permeable-Phenotype (%) [1, 9]: 20% | Population Mitochondria Different-Phenotype (%) [1, 9]: 62% | Population Mitotic Cells (%) [1, 9]: 45% | Population Normal (%) [1, 9]: 89% | Population Pyknosed Nuclei (%) [1, 9]: 34% | Population Tubulin-Different-Phenotype (%) [1, 9]: 74% | Total Cell Count [1, 9]: 196 | Population Apoptotic (%) [1, 10]: 50% | Population Fragmented Nuclei (%) [1, 10]: 28% | Population Healthy Nuclei (%) [1, 10]: 24% | Population Hoechst High Intensity Objects (%) [1, 10]: 4% | Population Membrane Permeable-Phenotype (%) [1, 10]: 44% | Population Mitochondria Different-Phenotype (%) [1, 10]: 75% | Population Mitotic Cells (%) [1, 10]: 49% | Population Normal (%) [1, 10]: 95% | Population Pyknosed Nuclei (%) [1, 10]: 47% | Population Tubulin-Different-Phenotype (%) [1, 10]: 89% | Total Cell Count [1, 10]: 80 | Population Apoptotic (%) [1, 11]: 70% | Population Fragmented Nuclei (%) [1, 11]: 18% | Population Healthy Nuclei (%) [1, 11]: 64% | Population Hoechst High Intensity Objects (%) [1, 11]: 7% | Population Membrane Permeable-Phenotype (%) [1, 11]: 7% | Population Mitochondria Different-Phenotype (%) [1, 11]: 6% | Population Mitotic Cells (%) [1, 11]: 29% | Population Normal (%) [1, 11]: 92% | Population Pyknosed Nuclei (%) [1, 11]: 17% | Population Tubulin-Different-Phenotype (%) [1, 11]: 16% | Total Cell Count [1, 11]: 222 | Population Apoptotic (%) [1, 12]: 63% | Population Fragmented Nuclei (%) [1, 12]: 10% | Population Healthy Nuclei (%) [1, 12]: 75% | Population Hoechst High Intensity Objects (%) [1, 12]: 4% | Population Membrane Permeable-Phenotype (%) [1, 12]: 8% | Population Mitochondria Different-Phenotype (%) [1, 12]: 4% | Population Mitotic Cells (%) [1, 12]: 36% | Population Normal (%) [1, 12]: 95% | Population Pyknosed Nuclei (%) [1, 12]: 13% | Population Tubulin-Different-Phenotype (%) [1, 12]: 8% | Total Cell Count [1, 12]: 72 | Population Apoptotic (%) [1, 13]: 70% | Population Fragmented Nuclei (%) [1, 13]: 35% | Population Healthy Nuclei (%) [1, 13]: 26% | Population Hoechst High Intensity Objects (%) [1, 13]: 15% | Population Membrane Permeable-Phenotype (%) [1, 13]: 37% | Population Mitochondria Different-Phenotype (%) [1, 13]: 48% | Population Mitotic Cells (%) [1, 13]: 29% | Population Normal (%) [1, 13]: 84% | Population Pyknosed Nuclei (%) [1, 13]: 38% | Population Tubulin-Different-Phenotype (%) [1, 13]: 56% | Total Cell Count [1, 13]: 215 | Population Apoptotic (%) [1, 14]: 68% | Population Fragmented Nuclei (%) [1, 14]: 26% | Population Hoechst High Intensity Objects (%) [1, 14]: 12% | Population Membrane Permeable-Phenotype (%) [1, 14]: 85% | Population Mitochondria Different-Phenotype (%) [1, 14]: 77% | Population Mitotic Cells (%) [1, 14]: 31% | Population Normal (%) [1, 14]: 87% | Population Pyknosed Nuclei (%) [1, 14]: 47% | Population Tubulin-Different-Phenotype (%) [1, 14]: 88% | Total Cell Count [1, 14]: 86 | Growth Rate ([2]; 0 h, replicate number 2, timepoint 0 hours): 0 | Growth Rate ([2]; 6 h, replicate number 1, timepoint 6 hours): 0 | Growth Rate ([2]; 12 h, replicate number 1, timepoint 12 hours): 0 | Growth Rate ([2]; 18 h, replicate number 1, timepoint 18 hours): 0 | Growth Rate ([2]; 24 h, replicate number 1, timepoint 24 hours): 0

Source: ChEMBL document CHEMBL4689842, “EUbOPEN Chemogenomics Library wave 1” (2021)
